Calls of active or inactive are those of the source. The calls are words filed in the database; no cut-off is given here.
What was measured:
Staphylococcus aureus [1] = assay: Antimicrobial activity against community acquired methicillin-resistant Staphylococcus aureus isolate 35392 assessed as inhibition of bacterial biofilm after 18 hrs by broth microdilution method; type: functional
Procedure, shortened: (§1)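 Biofilm MBIC on tissue culture-treated polystyrene 96-well plates. Twofold dilutions, 0.2 to 100 μM final, with 2% DMSO final. Inoculum was an overnight culture diluted 1:100 (~5 × 10^6 cells/well) in 0.5× TSB plus 1% glucose, grown 18 h at 37°C. Wells washed, heat-fixed 60°C 60 min, stained with 0.06% crystal violet, OD600 read. MBIC is the lowest concentration giving ≥80% inhibition versus untreated; geometric mean of ≥3 experiments.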

Enterococcus faecalis [2] = assay: Antimicrobial activity against vancomycin-resistant Enterococcus faecalis isolate F177 assessed as inhibition of bacterial biofilm after 18 hrs by broth microdilution method; type: functional; procedure, shortened: as §1
Staphylococcus aureus [3] = assay: Antimicrobial activity against community acquired methicillin-resistant Staphylococcus aureus isolate 24102 assessed as inhibition of bacterial biofilm after 18 hrs by broth microdilution method; type: functional; procedure, shortened: as §1
Staphylococcus aureus [4] = assay: Antimicrobial activity against Staphylococcus aureus ATCC 35556 assessed as inhibition of primary adhesion of bacterial biofilm to polystyrene surface under static condition at MBIC after 30 mins by fluorescence emission using BaclLight Live Dead stain; type: functional, organism-based
Procedure, shortened: (§2)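 Mid-log S. aureus ATCC 35556 (OD600 0.5) grown in TSB at 37°C, washed, resuspended in PBS. Compound added (0× to 8× MBIC, 2% DMSO). Suspension placed on tissue culture-treated polystyrene or PVC 96-well plates (eight wells per level) or silicone disks in 24-well plates (three wells). Incubated 30 min at 37°C, then washed. BacLight Live/Dead fluorescence read (ex 485, em 530 nm). Result given as fraction adherent versus untreated.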

Staphylococcus aureus [5] = assay: (§3) Antimicrobial activity against Staphylococcus aureus ATCC 35556 assessed as inhibition of primary adhesion of bacterial biofilm to polystyrene surface under static condition at 0.5 times MBIC after 30 mins by fluorescence emission using BaclLight Live Dead stain; type: functional, organism-based; procedure, shortened: as §2
Staphylococcus aureus [6] = assay: Antimicrobial activity against Staphylococcus aureus ATCC 35556 assessed as inhibition of primary adhesion of bacterial biofilm to PVC surface under static condition at MBIC after 30 mins by fluorescence emission using BaclLight Live Dead stain; type: functional, organism-based; procedure, shortened: as §2
Staphylococcus aureus [7] = assay: Antimicrobial activity against Staphylococcus aureus ATCC 35556 assessed as inhibition of primary adhesion of bacterial biofilm to PVC surface under static condition at 4 times MBIC after 30 mins by fluorescence emission using BaclLight Live Dead stain; type: functional, organism-based; procedure, shortened: as §2
Staphylococcus aureus [8] = assay: Antimicrobial activity against Staphylococcus aureus ATCC 35556 assessed as inhibition of primary adhesion of bacterial biofilm to silicone disk under static condition at MBIC after 30 mins by fluorescence emission using BaclLight Live Dead stain; type: functional, organism-based; procedure, shortened: as §2
Staphylococcus aureus [9] = assay: Antimicrobial activity against Staphylococcus aureus ATCC 35556 assessed as inhibition of primary adhesion of bacterial biofilm to silicone disk surface under static condition at 4 times MBIC after 30 mins by fluorescence emission using BaclLight Live Dead stain; type: functional, organism-based; procedure, shortened: as §2
Staphylococcus aureus [10] = assay: as §3, with “pretreated with 4” for “at 0.5”, “times compound” for “times”, “MBIC for 30 mins measured” for “MBIC”; type: functional
Procedure, shortened: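 PBS suspension of mid-log S. aureus ATCC 35556 exposed to compound in tubes for 30 min at 37°C. Cells centrifuged to remove free compound and resuspended in PBS at the original density. They were then placed on tissue culture-treated polystyrene for 30 min at 37°C. Wells washed, BacLight Live/Dead fluorescence read (ex 485, em 530 nm). Fraction adherent calculated versus untreated.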

Staphylococcus aureus [11] = assay: Antimicrobial activity against Staphylococcus aureus ATCC 35556 assessed as effect on protein synthesis at 15 ug/ml; type: functional, organism-based
Enterococcus faecalis [12] = assay: Antimicrobial activity against Enterococcus faecalis ATCC 51299 on medical grade silicone disk assessed as inhibition of bacterial biofilm after 18 hrs by broth microdilution method; type: functional
Enterococcus faecalis [13] = assay: Antimicrobial activity against vancomycin-resistant Enterococcus faecalis isolate F177 on medical grade silicone disk assessed as inhibition of bacterial biofilm after 18 hrs by broth microdilution method; type: functional
Procedure, shortened: (§4)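 Medical-grade silicone disks glued to 24-well plate bottoms. Compound added to a 1:100 overnight-culture inoculum (0.5× TSB, 1% glucose) at 2% DMSO final; ≥3 wells each, ~18 h at 37°C. Washed with water, heat-fixed 60°C 60 min, stained with 0.06% crystal violet, eluted with 30% acetic acid, OD600 read. Repeated ≥3 times.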

Enterococcus faecalis [14] = assay: Antimicrobial activity against vancomycin-resistant Enterococcus faecalis isolate F217 assessed as inhibition of bacterial biofilm after 18 hrs by broth microdilution method; type: functional; procedure, shortened: as §1
Enterococcus faecalis [15] = assay: Antimicrobial activity against vancomycin-resistant Enterococcus faecalis isolate F217 on medical grade silicone disk assessed as inhibition of bacterial biofilm after 18 hrs by broth microdilution method; type: functional; procedure, shortened: as §4
Enterococcus faecalis [16] = assay: Antimicrobial activity against vancomycin-resistant Enterococcus faecalis isolate F317 on medical grade silicone disk assessed as inhibition of bacterial biofilm after 18 hrs by broth microdilution method; type: functional; procedure, shortened: as §4
[17] = test system: Staphylococcus epidermidis; assay: Antimicrobial activity against methicillin-resistant Staphylococcus epidermidis GTC 18972 assessed as inhibition of bacterial biofilm after 18 hrs by broth microdilution method; type: functional; procedure, shortened: as §1
[18] = test system: Staphylococcus epidermidis; assay: Antimicrobial activity against Staphylococcus epidermidis ATCC 35984 on medical grade silicone disk assessed as inhibition of bacterial biofilm after 18 hrs by broth microdilution method; type: functional; procedure, shortened: as §4
Staphylococcus aureus [19] = assay: Antimicrobial activity against Staphylococcus aureus ATCC 35556 assessed as inhibition of planktonic cell growth at 8 times MBIC; type: functional, organism-based
Staphylococcus aureus [20] = assay: Antimicrobial activity against Staphylococcus aureus ATCC 35556 assessed as inhibition of bacterial biofilm formation at 4 times MBIC measured after 4 hrs; type: functional, organism-based
Staphylococcus aureus [21] = assay: Antimicrobial activity against Staphylococcus aureus ATCC 35556 assessed as inhibition of bacterial biofilm formation at 4 times MBIC measured after 6 hrs; type: functional, organism-based
Staphylococcus aureus [22] = assay: Antimicrobial activity against Staphylococcus aureus ATCC 35556 assessed as inhibition of primary adhesion of bacterial biofilm to silicone disk surface under shaking condition at 4 times MBIC after 30 mins by fluorescence emission using BaclLight Live Dead stain; type: functional, organism-based
Staphylococcus aureus [23] = assay: Inhibition of […] of Staphylococcus aureus ATCC 35556 assessed as level of beta-galactosidase activity at 8 times MBIC by Miller assay; type: functional, organism-based
Procedure, shortened: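 Stationary-phase autolysis used ATCC 35556 carrying pAJ22, inoculated 1:100 from overnight culture into TSB with 6 μg chloramphenicol/ml and varying compound. Cultures were shaken at 250 rpm, 37°C, for 96 h, sampling OD600 and cell-free supernatants over time. Released β-galactosidase in supernatants was assayed with o-nitrophenyl-β-d-galactopyranoside and reported in Miller units.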

Staphylococcus aureus [24] = assay: Effect on PNAG synthesis in Staphylococcus aureus ATCC 35556 by dot blot Western analysis; type: functional, organism-based
Procedure, shortened: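 PNAG extracts were made from S. aureus ATCC 35556 grown with compound at 0× to 8× MBIC. Extracts were serially diluted 1:4, spotted onto nitrocellulose and probed with WGA-HRP, detected by chemiluminescent substrate on film. A PNAG-defective Δica::Tc strain extract served as the specificity control.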

Staphylococcus aureus [25] = assay: Antimicrobial activity against Staphylococcus aureus ATCC 35556 assessed as inhibition of primary adhesion of bacterial biofilm to silicone disk at MBIC after 30 mins by fluorescence emission using BaclLight Live Dead stain

Compound | MBIC (Staphylococcus aureus [1]) [µM] | MBIC (Staphylococcus aureus [3]) [µM] | inhibition (Staphylococcus aureus [4]) | inhibition (Staphylococcus aureus [5]) | inhibition (Staphylococcus aureus [6]) | inhibition (Staphylococcus aureus [7]) | inhibition (Staphylococcus aureus [8]) | inhibition (Staphylococcus aureus [9]) | inhibition (INH) (Staphylococcus aureus [10]) | inhibition (Staphylococcus aureus [11]) | MBIC90 (Enterococcus faecalis [13]) | MBIC (Enterococcus faecalis [14]) [µM] | MBIC90 (Enterococcus faecalis [15]) | MBIC90 (Enterococcus faecalis [16]) | also measured
CCOc1cc(/C=C2\SC(=S)N(c3cccnc3)C2=O)ccc1O | 25 | 19.8 | Active | Active | Active | Active | Active | Active | >=80% | inactive |  |  |  |  | MBIC (Enterococcus faecalis [2]): 19.8 µM
C=CCOc1cc(/C=C2\SC(=S)N(c3ccc(F)cc3)C2=O)ccc1O | 39.7 | 100 |  |  |  |  |  |  |  |  |  |  |  |  | MBIC90 (Enterococcus faecalis [12]): 100 µM
CCOc1cc(/C=C2\SC(=S)N(c3cccc(F)c3)C2=O)ccc1O |  |  |  |  |  |  |  |  |  |  | >=100 uM | 29.7 | >=100 uM | >=100 uM | 
CCOc1cc(/C=C2\SC(=S)N(c3ccc(F)cc3)C2=O)ccc1O |  |  | Active | Active | Active | Active | Active | Active | >=80% | inactive | >=100 uM | 12.5 | >=100 uM | >=100 uM | MBIC [17]: 21 µM; MBIC90 [18]: 42 µM; inhibition (Staphylococcus aureus [19]): inactive; inhibition (Staphylococcus aureus [20]): Active; inhibition (Staphylococcus aureus [21]): Active; inhibition (Staphylococcus aureus [22]): Active; inhibition (Staphylococcus aureus [23]): inactive; inhibition (Staphylococcus aureus [24]): inactive; inhibition (Staphylococcus aureus [25]): Active

— ChEMBL document CHEMBL1649230, “Aryl rhodanines specifically inhibit staphylococcal and enterococcal biofilm formation” (Antimicrob Agents Chemother, 2009)
